Test results published in publication PMC8593914 (Experimental and Therapeutic Medicine, 2021).

Assays:
kisspeptin = test: SPR binding of RFRP-3 to immobilized kisspeptin; design: species or system rat; details: Biacore T200
Method in brief: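 Kisspeptin at 20 µg/ml in sodium acetate pH 5.5 was coupled to a CM5 chip (5,720 RU). Running buffer was PBS-P: 10 mM phosphate, 2.7 mM KCl, 137 mM NaCl, 0.05% P20, pH […]. Test peptide at 3.125–50 µM went over the detection and reference channels at 4 °C: 60 s injection, 15 µl/min, 15 min dissociation. Regeneration used 10 mM glycine-HCl pH 2.0 for 30 s; kinetic parameters were fitted.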

GnRH neurons = details: cited from earlier work
mice = details: cited from earlier work
LH and FSH = details: Japanese quail; cited from earlier work

RFamide-related peptide-3 [RFRP-3]
direct binding to kisspeptin (in words) (kisspeptin): could bind directly to kisspeptin | secretion of GnRH and expression and secretion of gonadotropin (GnRH neurons): inhibit the secretion of GnRH via its receptor on GnRH neurons, thus acting on the pituitary system to inhibit the expression and secretion of gonadotropin, LH and FSH

SIKPSAYLPLRFa [GnIH, gonadotropin-inhibitory hormone]
expression levels of glucose transporter 4 (mice): increased the expression levels of glucose transporter 4 | food intake (mice): increased food intake | glucose uptake / glucose transporter 8 expression (mice): reduced glucose uptake by downregulating the expression levels of glucose transporter 8 | synthesis of triglycerides in adipose tissue (mice): increased the synthesis of triglycerides in adipose tissue | testosterone synthesis (mice): reduced testosterone synthesis | secretion of LH and FSH (LH and FSH): inhibit the secretion of LH and FSH in the brain of Japanese quail
